Results pooled from the literature.
Lines come from different studies, so protocols differ.
Organism: Salmonella enterica
Read-out: microbial growth

Cc1cc(NS(=O)(=O)c2ccc(N)cc2)no1  MIC (20 h, pH 7): 64 µg/mL
CN(C)[C@@H]1C(O)=C(C(N)=O)C(=O)[C@@]2(O)C(O)=C3C(=O)c4c(O)cccc4[C@@](C)(O)[C@H]3C[C@@H]12  MIC (ATCC14028 TYPHIMURIUM): 8 µg/mL
CNC(=O)c1cc(Oc2ccc(NC(=O)Nc3ccc(Cl)c(C(F)(F)F)c3)cc2)ccn1  MIC (TYPHIMURIUM): > 100 µM
C/C(=N\NC(=N)N)c1ccc(Oc2ccc(/C(C)=N/NC(=N)N)cc2)cc1.Cl.Cl  MIC (ATCC14028): 54.9 µg/mL
C[C@@H](O)[C@H]1C(=O)N2C(C(=O)O)=C(S[C@@H]3CN[C@H](C(=O)N(C)C)C3)[C@H](C)[C@H]12  MIC (broth dilution; CHOLERAESUIS; clinical isolate): ≤ 0.5 µg/mL
CC1(C)S[C@@H]2[C@H](NC(=O)[C@H](N)c3ccccc3)C(=O)N2[C@H]1C(=O)O  MIC (broth dilution): 8 µg/mL
O=C(Nc1ccc2c(c1)OC(F)(F)O2)Nc1ccc(Cl)c(C(F)(F)F)c1  MIC (TYPHIMURIUM): > 100 µM
COc1cc(Cc2cnc(N)nc2N)cc(OC)c1OC  MIC (20 h, pH 7.2): 0.25 µg/mL
Cl.N=C(N)N/N=C/c1ccc(-c2ccc(/C=N/Nc3ccccc3Cl)cc2)cc1  MIC (ATCC14028): > 215 µg/mL
O=C(O)c1cn(C2CC2)c2cc(N3CCNCC3)c(F)cc2c1=O  MIC (20 h, pH 7.2): 0.0156 µg/mL
NC[C@H]1O[C@H](O[C@H]2[C@H](O)[C@@H](O[C@H]3O[C@H](CO)[C@@H](O)[C@H](N)[C@H]3O)[C@H](N)C[C@@H]2N)[C@H](N)C[C@@H]1O  MIC (ATCC14028): 150 µg/mL
